# Reference: paper PMC2229441 (The Journal of General Physiology, 1998)
# Where two headings read alike, the source gives them in different places.
# Legend:
# patch-clamped mast cells = assay type: cell-based, rat
# Summary of the method: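 Peritoneal mast cells from male Wistar rats (300–350 g), Percoll-purified, held in DMEM/F-12 with 2 mM glutamine at 37°C, 5% CO2. Test peptide is delivered through the patch pipette (IS 2 with 100 μM FURA-2 and EGTA buffering). Degranulation is tracked as membrane capacitance rise after patch rupture; delay is taken at 10% capacitance increase. [Ca2+]i is read from 340/380 nm ratios. Mean ± SEM (cells).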
# PtX-treated mast cells = settings: non–membrane-penetrating dyes; ref Wiesner et al., manuscript in preparation; cited from earlier work
compound,measurement,setting,value
Nc1nc2c(ncn2[C@@H]2O[C@H](COP(=O)(O)OP(O)(O)=S)[C@@H](O)[C@H]2O)c(=O)[nH]1 [GDPβS],cells in which SP-induced exocytosis was inhibited,patch-clamped mast cells; 1 mM GDPβS applied together with 5 μM SP through the patch pipette,four of five
Nc1nc2c(ncn2[C@@H]2O[C@H](COP(=O)(O)OP(=O)(O)OP(O)(O)=S)[C@@H](O)[C@H]2O)c(=O)[nH]1 [GTPγS],degranulation rate,"patch-clamped mast cells; 2.5–5 μM, n = 25, mean ± SEM",0.05 ± 0.005 pF/s
same,degranulation rate,"patch-clamped mast cells; 10–25 μM, n = 16, mean ± SEM",0.15 ± 0.03 pF/s
same,"shortest time delay, extrapolated to high concentrations",patch-clamped mast cells; extrapolation of curves of Fig. 7,about 20 s
same,cells in which degranulation occurred,"patch-clamped mast cells; intracellular application at similar concentrations as SP, IS 1",41 of 45
same,membrane capacitance increase in degranulating cells,"patch-clamped mast cells; intracellular application, IS 1, mean ± SEM (SP n = 31)",2.7 ± 0.1 fold
carboxyfluorescein,translocation into PtX-treated mast cells,PtX-treated mast cells,not translocated
